In brackets after ≈: the same amount, converted by molar mass.
Legend:
Escherichia coli = assay: In vitro antibacterial activity of compound against Escherichia coli SKF 12140; type: functional
Klebsiella pneumoniae = assay: In vitro antibacterial activity of compound against Klebsiella pneumoniae ISM; type: functional
[1] = system: Mycobacterium scrofulaceum; assay: In vitro activity of compound against slowly growing Mycobacterium scrofulaceum 1292; type: functional
Method in brief: (§1)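 Medium was Middlebrook 7H10 agar with 2% glycerol and 10% OADC. Organisms from Loevenstein-Jensen slants were grown in 7H9 broth with 0.5% Tween and 10% OADC, adjusted to McFarland no. 1, and spotted with a multipoint inoculator. Sealed plates were incubated at 22, 30 or 37 °C for 4-20 days depending on strain.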

[2] = system: Mycobacterium scrofulaceum; assay: In vitro activity of compound against slowly growing Mycobacterium scrofulaceum 1293; type: functional; method in brief: as §1
[3] = system: Mycobacterium scrofulaceum; assay: In vitro activity of compound against slowly growing Mycobacterium scrofulaceum 1297; type: functional; method in brief: as §1
[4] = system: Mycobacterium scrofulaceum; assay: In vitro activity of compound against slowly growing Mycobacterium scrofulaceum 1301; type: functional; method in brief: as §1
[5] = system: Mycolicibacterium smegmatis; assay: In vitro activity of compound against rapidly growing Mycobacterium smegmatis 139; type: functional; method in brief: as §1
[6] = system: Mycolicibacterium smegmatis; assay: In vitro activity of compound against rapidly growing Mycobacterium smegmatis 1442; type: functional; method in brief: as §1
[7] = system: Mycolicibacterium smegmatis; assay: In vitro activity of compound against rapidly growing Mycobacterium smegmatis 31; type: functional; method in brief: as §1
Mycobacterium xenopi [8] = assay: In vitro activity compound against slowly growing Mycobacterium xenopi 1446; type: functional; method in brief: as §1
Mycobacterium xenopi [9] = assay: In vitro activity of compound against slowly growing Mycobacterium xenopi 554; type: functional; method in brief: as §1
Mycobacterium xenopi [10] = assay: In vitro activity of compound against slowl growingy Mycobacterium xenopi 555; type: functional; method in brief: as §1
Mycolicibacterium phlei [11] = assay: In vitro activity of compound against rapidly growing Mycobacterium phlei 141; type: functional; method in brief: as §1
Mycolicibacterium phlei [12] = assay: In vitro activity of compound against rapidly growing Mycobacterium phlei 1283; type: functional; method in brief: as §1
Mycolicibacterium phlei [13] = assay: In vitro activity of compound against rapidly growing Mycobacterium phlei 1289; type: functional; method in brief: as §1
Mycobacterium kansasii [14] = assay: In vitro activity compound against slowly growing Mycobacterium kansasii 1298; type: functional; method in brief: as §1
Mycobacterium kansasii [15] = assay: In vitro activity of compound against slowly growing Mycobacterium kansasii 1299; type: functional; method in brief: as §1
Mycobacterium marinum [16] = assay: In vitro activity of compound against slowly growing Mycobacterium marinum 1388; type: functional; method in brief: as §1
Mycobacterium marinum [17] = assay: In vitro activity of compound against slowly growing Mycobacterium marinum 1390; type: functional; method in brief: as §1
Mycobacterium marinum [18] = assay: In vitro activity of compound against slowly growing Mycobacterium marinum 1391; type: functional; method in brief: as §1
[19] = system: Mycolicibacterium fortuitum; assay: In vitro activity of compound against rapidly growing Mycobacterium fortuitum 114; type: functional; method in brief: as §1
[20] = system: Mycolicibacterium fortuitum; assay: In vitro activity of compound against rapidly growing Mycobacterium fortuitum 1285; type: functional; method in brief: as §1
[21] = system: Mycolicibacterium fortuitum; assay: In vitro activity of compound against rapidly growing Mycobacterium fortuitum 1287; type: functional; method in brief: as §1
[22] = system: Mycolicibacterium fortuitum; assay: In vitro activity compound against rapidly growing Mycobacterium fortuitum 1302; type: functional; method in brief: as §1
[23] = system: Mycolicibacterium fortuitum; assay: In vitro activity of compound against rapidly growing Mycobacterium fortuitum 140; type: functional; method in brief: as §1
[24] = system: Mycolicibacterium fortuitum; assay: In vitro activity compound against rapidly growing Mycobacterium fortuitum 1440; type: functional; method in brief: as §1
[25] = system: Mycolicibacterium fortuitum; assay: In vitro activity of compound against rapidly growing Mycobacterium fortuitum 646; type: functional; method in brief: as §1
[26] = system: Mycolicibacterium fortuitum; assay: In vitro activity of compound against rapidly growing Mycobacterium fortuitum 726; type: functional; method in brief: as §1
Mycobacterium gordonae [27] = assay: In vitro activity of compound against slowly growing Mycobacterium gordonae 1294; type: functional; method in brief: as §1
Mycobacterium gordonae [28] = assay: In vitro activity of compound against slowly growing Mycobacterium gordonae 1441; type: functional; method in brief: as §1
Mycobacterium kansasii [29] = assay: In vitro activity compound against slowly growing Mycobacterium kansasii 1291; type: functional; method in brief: as §1
[30] = system: Mycolicibacterium flavescens; assay: In vitro activity of compound against rapidly growing Mycobacterium flavescens 1284; type: functional; method in brief: as §1
[31] = system: Mycolicibacterium flavescens; assay: In vitro activity of compound against rapidly growing Mycobacterium flavescens 1286; type: functional; method in brief: as §1
Mycobacterium marinum [32] = assay: In vitro activity of compound against slowly growing Mycobacterium marinum 1392; type: functional; method in brief: as §1
Mycobacterium marinum [33] = assay: In vitro activity of compound against slowly growing Mycobacterium marinum 1393; type: functional; method in brief: as §1
Mycobacterium marinum [34] = assay: In vitro activity of compound against slowly growing Mycobacterium marinum 1394; type: functional; method in brief: as §1
Mycobacterium marinum [35] = assay: In vitro activity of compound against slowly growing Mycobacterium marinum 1447; type: functional; method in brief: as §1
Mycobacterium avium [36] = assay: 50% inhibition of the 20 Mycobacterium (MAC) avium complex clinical isolates; type: functional
Method in brief: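 Agar-dilution MICs, 2-fold dilutions over 128-0.0001 μg/mL, on Middlebrook 7H10 agar with 2% glycerol and 10% OADC. Organisms from Loevenstein-Jensen slants were grown in 7H9 broth with 0.5% Tween and 10% OADC, adjusted to McFarland no. 1, and spotted with a multipoint inoculator. Plates were sealed and incubated at 22, 30 or 37 °C for 4-20 days depending on strain.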

Neisseria gonorrhoeae = assay: In vitro antibacterial activity of compound against Neisseria gonorrhoeae ISM 68/126; type: functional
Pseudomonas aeruginosa = assay: In vitro antibacterial activity of compound against Pseudomonas aeruginosa ATCC 10145; type: functional
Method in brief: (§2)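 Twofold microdilution MIC in Iso-Sensitest broth over 128-0.0001 µg/mL. Inoculum was 10^4 cfu/mL, with incubation at 37 °C for 18-24 h.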

Proteus vulgaris = assay: In vitro antibacterial activity of compound against Proteus vulgaris X19H ATCC 881; type: functional
[37] = system: Staphylococcus epidermidis; assay: In vitro antibacterial activity of compound against Staphylococcus epidermidis ATCC 12228; type: functional; method in brief: as §2
Streptococcus pyogenes [38] = assay: Inhibitory concentration of compound against Streptococcus pyogenus septicemia in the mouse, administarted in OS route; type: functional
Method in brief: (§3)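 Male and female CD1 mice (18-22 g) were infected ip with S. pyogenes C203, with the challenge set so untreated mice died within 48 h. Groups of five received a single treatment immediately after infection. ED50 was calculated from the percentage surviving at each dose on day 10.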

Streptococcus pyogenes [39] = assay: Inhibitory concentration of compound against Streptococcus pyogenus septicemia in the mouse, administarted in subcutaneous route; type: functional; conditions: sc; method in brief: as §3
Streptococcus pyogenes [40] = assay: Minimum inhibitory concentration of compound against Streptococcus pyogenus septicemia in the mouse; type: functional
Streptococcus pyogenes [41] = assay: In vitro antibacterial activity of compound against Streptococcus pyogenes C 203 SKF 13400; type: functional
Method in brief: (§4)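 Streptococcal MICs were run by twofold microdilution in Todd-Hewitt broth over 128-0.0001 µg/mL. Inoculum was 10^4 cfu/mL, with incubation at 37 °C for 18-24 h.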

Staphylococcus aureus = assay: In vitro antibacterial activity of compound against Staphylococcus aureus Tour L 165; type: functional; method in brief: as §2
Streptococcus pneumoniae = assay: In vitro antibacterial activity of compound against Streptococcus pneumoniae UC 41; type: functional; method in brief: as §4
Enterococcus faecalis = assay: In vitro antibacterial activity of compound against Streptococcus faecalis ATCC 7080.; type: functional; method in brief: as §2
[42] = system: Mycolicibacterium fortuitum; assay: In vitro activity of compound against rapidly growing Mycobacterium fortuitum 645; type: functional; method in brief: as §1
Haemophilus influenzae = assay: In vitro antibacterial activity of compound against Haemophilus influenzae ATCC 19418; type: functional
Mycobacterium xenopi [43] = assay: In vitro activity of compound against slowly growing Mycobacterium xenopi 556; type: functional; method in brief: as §1
Mycobacterium avium [44] = assay: 90% inhibition of the 20 Mycobacterium avium complex (MAC) clinical isolates
Mycobacteroides chelonae = assay: In vitro activity of compound against rapidly growing Mycobacterium chelonae 1443
Mycobacterium avium [45] = assay: Minimum inhibitory concentration of compound against 20 Mycobacterium avium complex (MAC) clinical isolates

CCN(CC)c1nc2c(s1)c1c(O)c3c(O)c(C)c4c(c32)C(=O)C(C)(O/C=C/C(OC)C(C)C(OC(C)=O)C(C)C(O)C(C)C(O)C(C)/C=C/C=C(/C)C(=O)N1)O4 (stereo not given) showed an MIC (Escherichia coli) of 32 µg/mL (≈ 39.5 µM), an MIC (Klebsiella pneumoniae) of 32 µg/mL (≈ 39.5 µM) and an MIC [1] of 0.032 µg/mL (≈ 0.0395 µM). For the same compound, the MIC [2] was 0.125 µg/mL (≈ 0.154 µM), the MIC [3] was 0.063 µg/mL (≈ 0.0778 µM) and the MIC [4] was 2 µg/mL (≈ 2.47 µM). It also gave an MIC [5] of 8 µg/mL (≈ 9.88 µM), an MIC [6] of 8 µg/mL (≈ 9.88 µM) and an MIC [7] of 8 µg/mL (≈ 9.88 µM). The MIC (Mycobacterium xenopi [8]) was 4 µg/mL (≈ 4.94 µM), the MIC (Mycobacterium xenopi [9]) was 2 µg/mL (≈ 2.47 µM) and the MIC (Mycobacterium xenopi [10]) was 4 µg/mL (≈ 4.94 µM). It also gave an MIC (Mycolicibacterium phlei [11]) of 0.032 µg/mL (≈ 0.0395 µM), an MIC (Mycolicibacterium phlei [12]) of 0.125 µg/mL (≈ 0.154 µM) and an MIC (Mycolicibacterium phlei [13]) of 2 µg/mL (≈ 2.47 µM). It also gave an MIC (Mycobacterium kansasii [14]) of 0.25 µg/mL (≈ 0.309 µM), an MIC (Mycobacterium kansasii [15]) of 2 µg/mL (≈ 2.47 µM) and an MIC (Mycobacterium marinum [16]) of 2 µg/mL (≈ 2.47 µM). For the same compound, the MIC (Mycobacterium marinum [17]) was 4 µg/mL (≈ 4.94 µM), the MIC (Mycobacterium marinum [18]) was 1 µg/mL (≈ 1.23 µM) and the MIC [19] was 16 µg/mL (≈ 19.8 µM). For the same compound, the MIC [20] was 16 µg/mL (≈ 19.8 µM), the MIC [21] was 2 µg/mL (≈ 2.47 µM) and the MIC [22] was 2 µg/mL (≈ 2.47 µM). It also gave an MIC [23] of 16 µg/mL (≈ 19.8 µM), an MIC [24] of 16 µg/mL (≈ 19.8 µM) and an MIC [25] of 32 µg/mL (≈ 39.5 µM). For the same compound, the MIC [26] was 32 µg/mL (≈ 39.5 µM), the MIC (Mycobacterium gordonae [27]) was 0.5 µg/mL (≈ 0.617 µM) and the MIC (Mycobacterium gordonae [28]) was 2 µg/mL (≈ 2.47 µM). It also gave an MIC (Mycobacterium kansasii [29]) of 2 µg/mL (≈ 2.47 µM), an MIC [30] of 32 µg/mL (≈ 39.5 µM) and an MIC [31] of 0.25 µg/mL (≈ 0.309 µM). It also gave an MIC (Mycobacterium marinum [32]) of 1 µg/mL (≈ 1.23 µM), an MIC (Mycobacterium marinum [33]) of 1 µg/mL (≈ 1.23 µM) and an MIC (Mycobacterium marinum [34]) of 1 µg/mL (≈ 1.23 µM). The MIC (Mycobacterium marinum [35]) was 1 µg/mL (≈ 1.23 µM), the MIC50 (Mycobacterium avium [36]) was 2 µg/mL (≈ 2.47 µM) and the MIC (Neisseria gonorrhoeae) was 0.5 µg/mL (≈ 0.617 µM). For the same compound, the MIC (Pseudomonas aeruginosa) was 8 µg/mL (≈ 9.88 µM), the MIC (Proteus vulgaris) was 32 µg/mL (≈ 39.5 µM) and the MIC [37] was 0.063 µg/mL (≈ 0.0778 µM). It also gave an ED50 (Streptococcus pyogenes [38]) of 1.23 mg/kg, an ED50 (Streptococcus pyogenes [39]) of 1.62 mg/kg and an MIC (Streptococcus pyogenes [40]) of 0.135 µg/mL (≈ 0.167 µM). The MIC (Streptococcus pyogenes [41]) was 0.125 µg/mL (≈ 0.154 µM), the MIC (Staphylococcus aureus) was 0.125 µg/mL (≈ 0.154 µM) and the MIC (Streptococcus pneumoniae) was 0.063 µg/mL (≈ 0.0778 µM). The MIC (Enterococcus faecalis) was 2 µg/mL (≈ 2.47 µM), the MIC [42] was 2 µg/mL (≈ 2.47 µM) and the MIC (Haemophilus influenzae) was 0.5 µg/mL (≈ 0.617 µM). For the same compound, the MIC (Mycobacterium xenopi [43]) was 4 µg/mL (≈ 4.94 µM), the MIC90 (Mycobacterium avium [44]) was 2 µg/mL (≈ 2.47 µM) and the MIC (Mycobacteroides chelonae) was greater than 128 µg/mL. For the same compound, the MIC (Mycobacterium avium [45]) was 0.5 µg/mL (≈ 0.617 µM).
